pIC50: −log10 of the molar value. One block for each compound: values may come before it.
Key:
[1] = tested on: HL-60; assay: In vitro inhibition of human leukemic HL-60 cell growth in culture; format: functional, cell-based
In short: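 HL-60 cells were seeded at 5×10^4 cells/mL in RPMI 1640 with 10% heat-inactivated FBS, penicillin and streptomycin, at 37 °C in 5% CO2. Cells were exposed for 72 h to six or seven drug concentrations, run in duplicate. Viability was read by XTT-tetrazolium microculture absorbance, and IC50 was derived from median-effect plot analysis.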

[2] = tested on: Mus musculus; assay: […] anticancer activity against B6D2F-1 mice bearing P388 leukemia measured by the Average survival time(day+/-SD) at an intravenous dose of 18(mg/kg).; format: functional
In short: (§1)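 Male B6D2F1 mice, 8 weeks old, 20–25 g. P388/0 ascites cells (0.2 mL, ascites:saline 1.10) were implanted iv on day 0, and the tumor grew in the liver. Drug was given iv by tail vein on days 1, 3, 5, 7 and 9 (Q2Dx5), with 4–5 mice per group. Survival time was scored as 8 a.m. (0.0), 1 p.m. (0.25) or 5 p.m. (0.5) deaths. %ILS was averaged against untreated controls, and toxic deaths were counted.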

[3] = tested on: Mus musculus; assay: […] anticancer activity against B6D2F-1 mice bearing P388 leukemia measured by the Average survival time(day+/-SD) at an intravenous dose of 24(mg/kg).; format: functional; in short: as §1
[4] = tested on: Mus musculus; assay: […] anticancer activity against B6D2F-1 mice bearing P388 leukemia measured by the average survival time(day+/-SD) at an intravenous dose of 12(mg/kg)..; format: functional; in short: as §1
[5] = tested on: Mus musculus; assay: […] anticancer activity against B6D2F-1 mice bearing P388 leukemia measured by the average weight change(g) after day 7 at an intravenous dose of 18(mg/kg).; format: functional
In short: (§2)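 Male B6D2F1 mice (8 weeks old, 20–25 g) were implanted iv on day 0 with P388/0 ascites cells (0.2 mL; ascites:saline 1.10), which grew in the liver. Drug was given iv via the tail vein, Q2Dx5, on days 1, 3, 5, 7 and 9. Groups had 4–5 mice. Day 1 value is mean body weight; later days are weight change.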

[6] = tested on: Mus musculus; assay: […] anticancer activity against B6D2F-1 mice bearing P388 leukemia measured by the average weight change(g) after day 7 at an intravenous dose of 24(mg/kg).; format: functional; in short: as §2
[7] = tested on: Mus musculus; assay: […] anticancer activity against B6D2F-1 mice bearing P388 leukemia measured by the average weight change(g) after day 11 at an intravenous dose of 18(mg/kg).; format: functional; in short: as §2
[8] = tested on: Mus musculus; assay: […] anticancer activity against B6D2F-1 mice bearing P388 leukemia measured by the average weight change(g) after day 7 at an intravenous dose of 12(mg/kg).; format: functional; in short: as §2
[9] = tested on: Mus musculus; assay: […] anticancer activity against B6D2F-1 mice bearing P388 leukemia measured by the increase in lifespan(%) at an intravenous dose of 12(mg/kg)..; format: functional; in short: as §1
[10] = tested on: Mus musculus; assay: […] anticancer activity against B6D2F-1 mice bearing P388 leukemia measured by the increase in lifespan(%) at an intravenous dose of 18(mg/kg).; format: functional; in short: as §1
[11] = tested on: Mus musculus; assay: […] anticancer activity against B6D2F-1 mice bearing P388 leukemia measured by the average weight change(g) after day 11 at an intravenous dose of 24(mg/kg).; format: functional; in short: as §2
[12] = tested on: Mus musculus; assay: […] anticancer activity against B6D2F-1 mice bearing P388 leukemia measured by the average weight change(g) after day 11 at an intravenous dose of 12(mg/kg).; format: functional; in short: as §2
[13] = tested on: Mus musculus; assay: […] anticancer activity against B6D2F-1 mice bearing P388 leukemia measured by the average weight change(g) after day 9 at an intravenous dose of 12(mg/kg).; format: functional
In short: (§3)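 Male B6D2F1 mice (8 weeks old, 20–25 g) were implanted iv on day 0 with P388/0 ascites cells (0.2 mL; ascites:saline = 1.10). Tumor grew in the liver. Drug was given iv via the tail vein, Q2Dx5, on days 1, 3, 5, 7 and 9. Body weight was recorded on days 1, 7, 9 and 11 and reported as the average change (g).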

[14] = tested on: Mus musculus; assay: […] anticancer activity against B6D2F-1 mice bearing P388 leukemia measured by the average weight change(g) after day 9 at an intravenous dose of 18(mg/kg).; format: functional; in short: as §3
[15] = tested on: Mus musculus; assay: […] anticancer activity against B6D2F-1 mice bearing P388 leukemia measured by the average weight change(g) after day 9 at an intravenous dose of 24(mg/kg).; format: functional; in short: as §3
[16] = tested on: Mus musculus; assay: […] anticancer activity against B6D2F-1 mice bearing P388 leukemia measured by the increase in lifespan(%) at an intravenous dose of 24(mg/kg).; format: functional; in short: as §1
[17] = tested on: Mus musculus; assay: […] anticancer activity against 5 B6D2F-1 mice bearing P388 leukemia measured by the toxicity death at an intravenous dose of 12(mg/kg)..; format: organism-based; details: in vivo; in short: as §1
[18] = tested on: Mus musculus; assay: […] anticancer activity against 5 B6D2F-1 mice bearing P388 leukemia measured by the toxicity death at an intravenous dose of 18(mg/kg).; format: organism-based; details: in vivo; in short: as §1
[19] = tested on: Mus musculus; assay: […] anticancer activity against 5 4 B6D2F-1 mice bearing P388 leukemia measured by the toxicity death at an intravenous dose of 24(mg/kg).; format: organism-based; details: in vivo; in short: as §1
[20] = tested on: Mus musculus; assay: […] anticancer activity against B6D2F-1 mice bearing P388 leukemia measured by the average body weight(g) after day 1 at an intravenous dose of 18(mg/kg).
[21] = tested on: Mus musculus; assay: […] anticancer activity against B6D2F-1 mice bearing P388 leukemia measured by the average body weight(g) after day 1 at an intravenous dose of 24(mg/kg).
[22] = tested on: Mus musculus; assay: […] anticancer activity against B6D2F-1 mice bearing P388 leukemia measured by the average body weight(g) after day 1 at an intravenous dose of 12(mg/kg).
[23] = tested on: Mus musculus; assay: […] anticancer activity against B6D2F-1 mice bearing P388 leukemia measured by the Average survival time(day+/-SD) at an intravenous dose of 4(mg/kg).; format: functional; in short: as §1
[24] = tested on: Mus musculus; assay: […] anticancer activity against B6D2F-1 mice bearing P388 leukemia measured by the average survival time(day+/-SD) at an intravenous dose of 3(mg/kg)..; format: functional; in short: as §1
[25] = tested on: Mus musculus; assay: […] anticancer activity against B6D2F-1 mice bearing P388 leukemia measured by the average weight change(g) after day 7 at an intravenous dose of 3(mg/kg).; format: functional; in short: as §3
[26] = tested on: Mus musculus; assay: […] anticancer activity against B6D2F-1 mice bearing P388 leukemia measured by the average weight change(g) after day 7 at an intravenous dose of 4(mg/kg).; format: functional; in short: as §3
[27] = tested on: Mus musculus; assay: […] anticancer activity against B6D2F-1 mice bearing P388 leukemia measured by the average weight change(g) after day 9 at an intravenous dose of 4(mg/kg).; format: functional; in short: as §3
[28] = tested on: Mus musculus; assay: […] anticancer activity against B6D2F-1 mice bearing P388 leukemia measured by the average weight change(g) after day 11 at an intravenous dose of 4(mg/kg).; format: functional; in short: as §2
[29] = tested on: Mus musculus; assay: […] anticancer activity against B6D2F-1 mice bearing P388 leukemia measured by the average weight change(g) after day 11 at an intravenous dose of 3(mg/kg).; format: functional; in short: as §2
[30] = tested on: Mus musculus; assay: […] anticancer activity against B6D2F-1 mice bearing P388 leukemia measured by the increase in lifespan(%) at an intravenous dose of 3(mg/kg)..; format: functional; in short: as §1
[31] = tested on: Mus musculus; assay: […] anticancer activity against B6D2F-1 mice bearing P388 leukemia measured by the increase in lifespan(%) at an intravenous dose of 4(mg/kg).; format: functional; in short: as §1
[32] = tested on: Mus musculus; assay: […] anticancer activity against 5 B6D2F-1 mice bearing P388 leukemia measured by the toxicity death at an intravenous dose of 3(mg/kg)..; format: organism-based; details: in vivo; in short: as §1
[33] = tested on: Mus musculus; assay: […] anticancer activity against 5 B6D2F-1 mice bearing P388 leukemia measured by the toxicity death at an intravenous dose of 4(mg/kg).; format: organism-based; details: in vivo; in short: as §1
[34] = tested on: Mus musculus; assay: […] anticancer activity against B6D2F-1 mice bearing P388 leukemia measured by the average body weight(g) after day 1 at an intravenous dose of 3(mg/kg).
[35] = tested on: Mus musculus; assay: […] anticancer activity against B6D2F-1 mice bearing P388 leukemia measured by the average body weight(g) after day 1 at an intravenous dose of 4(mg/kg).

Compound: O=C(Nc1cc(CO)cc(Nc2c3ccccc3nc3ccccc23)c1)OCc1ccccc1
pIC50 [1]: 7.54

Compound: CC(C)COC(=O)Nc1cc(CO)cc(Nc2c3ccccc3nc3ccccc23)c1
pIC50 [1]: 8.05

Compound: COC(=O)Nc1cc(CO)cc(Nc2c3ccccc3nc3ccccc23)c1
pIC50 [1]: 8.07

Compound: CCOC(=O)Nc1cc(CO)cc(Nc2c3ccccc3nc3c(OC)cccc23)c1
pIC50 [1]: 8.00

Compound: CCOC(=O)Nc1cc(CO)cc(Nc2c3ccccc3nc3c(C(=O)NCCN(C)C)cccc23)c1
pIC50 [1]: 8.24

Compound: Cc1cccc2c(Nc3cc(N)cc(CO)c3)c3cccc(C(=O)NCCN(C)C)c3nc12
pIC50 [1]: 8.13

Compound: CC(C)(C)OC(=O)Nc1cc(CO)cc(Nc2c3ccccc3nc3ccccc23)c1
pIC50 [1]: 7.62
Average survival [2]: 22.1 days
Average survival [3]: 21 days
Average survival [4]: 18 days
Average weight change [5]: -1.3 g
Average weight change [6]: -1.4 g
Average weight change [7]: -1.6 g
Average weight change [8]: -0.1 g
Increase in life-span [9]: 181%
Increase in life-span [10]: 245%
Average weight change [11]: -1.8 g
Average weight change [12]: 0.3 g
Average weight change [13]: -0.7 g
Average weight change [14]: -1.2 g
Average weight change [15]: -1.4 g
Increase in life-span [16]: 228%
Toxicity related death [17]: 0
Toxicity related death [18]: 0
Toxicity related death [19]: 2
Body weight [20]: 23.9 g
Body weight [21]: 22.3 g
Body weight [22]: 23.1 g

Compound: CNC(=O)c1cccc2c(Nc3cc(N)cc(CO)c3)c3cccc(OC)c3nc12
pIC50 [1]: 6.92

Compound: COc1cccc2c(Nc3cc(N)cc(CO)c3)c3cccc(C(=O)NCCN(C)C)c3nc12
pIC50 [1]: 7.42

Compound: CCOC(=O)Nc1cc(CO)cc(Nc2c3cccc(OC)c3nc3c(C(=O)NC)cccc23)c1
pIC50 [1]: 7.49

Compound: CCOC(=O)Nc1cc(CO)cc(Nc2c3ccccc3nc3c(C(=O)NC)cccc23)c1
pIC50 [1]: 7.06

Compound: CCOC(=O)Nc1cc(CO)cc(Nc2c3cccc(OC)c3nc3c(C(=O)NCCN(C)C)cccc23)c1
pIC50 [1]: 8.01

Compound: O=C(Nc1cc(CO)cc(Nc2c3ccccc3nc3ccccc23)c1)Oc1ccccc1
pIC50 [1]: 6.79

Compound: CCOC(=O)Nc1cc(CO)cc(Nc2c3ccccc3nc3c([N+](=O)[O-])cccc23)c1
pIC50 [1]: 5.42

Compound: CCCOC(=O)Nc1cc(CO)cc(Nc2c3ccccc3nc3ccccc23)c1
pIC50 [1]: 8.10

Compound: CCOC(=O)Nc1cc(CO)cc(Nc2c3cccc(C)c3nc3c(C(=O)NC)cccc23)c1
pIC50 [1]: 7.96

Compound: COc1cccc2c1C(=O)c1c(O)c3c(c(O)c1C2=O)C[C@@](O)(C(=O)CO)C[C@@H]3O[C@H]1C[C@H](N)[C@H](O)[C@H](C)O1 [DOXORUBICIN]
Average survival [23]: 27.4 days
Average survival [24]: 14.2 days
Average weight change [25]: -0.4 g
Average weight change [26]: -1.4 g
Average weight change [27]: -1.6 g
Average weight change [28]: -3.2 g
Average weight change [29]: -3.6 g
Increase in life-span [30]: 122%
Increase in life-span [31]: 328%
Toxicity related death [32]: 0
Toxicity related death [33]: 0
Body weight [34]: 23 g
Body weight [35]: 23.6 g

Second part, the compound after the results:

pIC50 [1]: 6.82
Compound: Nc1cc(CO)cc(Nc2c3ccccc3nc3c(F)cccc23)c1

pIC50 [1]: 6.43
Compound: Nc1cc(CO)cc(Nc2c3ccccc3nc3c(Cl)cccc23)c1

pIC50 [1]: 7.51
Compound: CCOC(=O)Nc1cc(CO)cc(Nc2c3ccccc3nc3c(F)cccc23)c1

pIC50 [1]: 4.85
Compound: Nc1cc(CO)cc(Nc2c3ccccc3nc3c([N+](=O)[O-])cccc23)c1

pIC50 [1]: 5.82
Compound: Nc1cc(CO)cc(Nc2c3ccccc3nc3c(Br)cccc23)c1

pIC50 [1]: 6.89
Compound: CCOC(=O)Nc1cc(CO)cc(Nc2c3ccccc3nc3c(Br)cccc23)c1

pIC50 [1]: 6.54
Compound: CNC(=O)c1cccc2c(Nc3cc(N)cc(CO)c3)c3ccccc3nc12

pIC50 [1]: 7.03
Compound: CNC(=O)c1cccc2c(Nc3cc(N)cc(CO)c3)c3cccc(C)c3nc12

pIC50 [1]: 7.96
Compound: COc1cccc2c(Nc3cc(N)cc(CO)c3)c3ccccc3nc12

pIC50 [1]: 7.17
Compound: CCOC(=O)Nc1cc(CO)cc(Nc2c3ccccc3nc3c(Cl)cccc23)c1

pIC50 [1]: 6.89
Compound: CN(C)CCNC(=O)c1cccc2c(Nc3cc(N)cc(CO)c3)c3ccccc3nc12

pIC50 [1]: 8.12
Compound: Cc1cccc2c(Nc3cc(N)cc(CO)c3)c3ccccc3nc12

pIC50 [1]: 8.33
Compound: CCOC(=O)Nc1cc(CO)cc(Nc2c3ccccc3nc3c(C)cccc23)c1
